Data from ChEMBL document CHEMBL3612017, “Rigidified A3 Adenosine Receptor Agonists: 1-Deazaadenine Modification Maintains High in Vivo Efficacy” (ACS Med Chem Lett, 2015).

How the values were obtained:
Adenosine receptor A1 = molecular target: T1, Adenosine receptor A1 (Homo sapiens, UniProt P30542); experiment: Displacement of [3H]N6-R-phenylisopropyladenosine from human adenosine A1 receptor expressed in CHO cell membranes
T1 sequence (P30542 whole entry): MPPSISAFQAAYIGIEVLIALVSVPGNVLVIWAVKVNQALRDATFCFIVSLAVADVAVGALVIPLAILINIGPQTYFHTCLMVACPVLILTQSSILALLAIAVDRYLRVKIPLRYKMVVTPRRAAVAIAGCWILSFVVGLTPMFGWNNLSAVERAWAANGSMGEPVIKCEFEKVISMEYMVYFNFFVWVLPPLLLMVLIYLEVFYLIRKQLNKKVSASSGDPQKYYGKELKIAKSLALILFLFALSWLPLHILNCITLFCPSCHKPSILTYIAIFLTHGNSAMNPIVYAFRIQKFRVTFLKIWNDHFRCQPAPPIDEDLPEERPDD
Outline: (§1)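 Radioligand binding at the human receptor subtypes. Nonspecific binding was defined with adenosine 5′-N-ethyluronamide (10 μM). Ki values came from displacement curves, mean ± SEM, n = 3 unless noted. Single-point data were expressed as % inhibition of binding at 10 μM.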

[1] = molecular target: Adenosine receptor A2a (Homo sapiens) (UniProt P29274); experiment: Displacement of [3H]2-[p-(2-carboxyethyl)phenyl-ethylamino]-5'-Nethylcarboxamidoadenosine from human adenosine A2A receptor expressed in HEK293 cell membranes at 10 uM; outline: as §1
Adenosine receptor A3 [2] = molecular target: T2, Adenosine receptor A3 (Homo sapiens, UniProt P0DMS8); experiment: Displacement of [125I]N6-(4-amino-3-iodobenzyl)adenosine-5'-N-methyluronamide from human adenosine A3 receptor expressed in CHO cell membranes
T2 sequence (P0DMS8 whole entry): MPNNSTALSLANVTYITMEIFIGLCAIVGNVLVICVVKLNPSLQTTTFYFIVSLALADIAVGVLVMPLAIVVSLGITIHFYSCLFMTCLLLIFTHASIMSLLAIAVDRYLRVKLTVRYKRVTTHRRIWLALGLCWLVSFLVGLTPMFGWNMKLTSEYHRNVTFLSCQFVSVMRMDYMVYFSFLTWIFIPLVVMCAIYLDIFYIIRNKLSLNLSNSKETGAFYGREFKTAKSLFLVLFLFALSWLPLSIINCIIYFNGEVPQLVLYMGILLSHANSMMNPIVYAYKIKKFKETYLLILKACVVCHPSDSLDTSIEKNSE

[3] = molecular target: T3, Adenosine receptor A1 (Homo sapiens) (UniProt P30542); experiment: Displacement of [3H]N6-R-phenylisopropyladenosine from human adenosine A1 receptor expressed in CHO cell membranes at 10 uM; outline: as §1
T3 sequence (whole entry): T1 sequence (P30542 whole entry)

Mus musculus [4] = experiment: Effect on contralateral side hind paw in mouse chronic constriction injury model of neuropathic pain at 0.3 to 30 umol/kg administered through oral gavage at point of peak pain on day 7; format: ADME, organism-based; conditions: in vivo
Outline: (§2)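 Mice had sciatic nerve chronic constriction injury. Compound was given by oral gavage on day 7, at peak pain. Mechanoallodynia was scored on the ipsilateral and contralateral hind paws at the 1 h and 3 h time points, as % protection. n = 4 per group, some n = 3.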

Mus musculus [5] = experiment: Analgesic activity in mouse chronic constriction injury model of neuropathic pain assessed as protection of ipsilateral hind paw mechanoallodynia of sciatic nerve at 0.3 to 30 umol/kg administered through oral gavage at point of peak pain on day 7 relative to control measured at 1 hr; format: functional; outline: as §2
Mus musculus [6] = experiment: Analgesic activity in mouse chronic constriction injury model of neuropathic pain assessed as protection of ipsilateral hind paw mechanoallodynia of sciatic nerve at 0.3 to 30 umol/kg administered through oral gavage at point of peak pain on day 7 measured at 3 hrs; format: functional; outline: as §2
Mus musculus [7] = experiment: Analgesic activity in mouse chronic constriction injury model of neuropathic pain assessed as time of peak protection at 0.3 to 30 umol/kg administered through oral gavage at point of peak pain on day 7; format: functional; outline: as §2
Mus musculus [8] = experiment: Analgesic activity in mouse chronic constriction injury model of neuropathic pain assessed as protection of ipsilateral hind paw mechanoallodynia of sciatic nerve at 0.3 to 30 umol/kg administered through oral gavage at point of peak pain on day 7; format: functional; conditions: 168 h; outline: as §2
Adenosine receptor A3 [9] = molecular target: T4, Adenosine receptor A3 (Mus musculus, UniProt Q61618); experiment: Binding affinity to mouse adenosine A3 receptor expressed in HEK293 cell membranes
T4 sequence (Q61618 whole entry): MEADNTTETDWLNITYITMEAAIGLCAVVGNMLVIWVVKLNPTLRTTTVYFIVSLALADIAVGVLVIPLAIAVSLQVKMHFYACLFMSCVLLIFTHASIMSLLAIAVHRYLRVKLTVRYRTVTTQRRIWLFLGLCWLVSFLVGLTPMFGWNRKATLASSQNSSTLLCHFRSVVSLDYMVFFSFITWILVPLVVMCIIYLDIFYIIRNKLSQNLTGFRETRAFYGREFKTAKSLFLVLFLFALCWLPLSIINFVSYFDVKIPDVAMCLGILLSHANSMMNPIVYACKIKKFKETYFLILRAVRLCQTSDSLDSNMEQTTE
Outline: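 Radioligand binding used membranes of HEK293 cells expressing the mouse or the canine A3 receptor.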

Adenosine receptor A3 [10] = molecular target: T5, Adenosine receptor A3 (Canis lupus familiaris, UniProt Q28309); experiment: Binding affinity to canine adenosine A3 receptor expressed in HEK293 cell membranes
T5 sequence (Q28309 whole entry): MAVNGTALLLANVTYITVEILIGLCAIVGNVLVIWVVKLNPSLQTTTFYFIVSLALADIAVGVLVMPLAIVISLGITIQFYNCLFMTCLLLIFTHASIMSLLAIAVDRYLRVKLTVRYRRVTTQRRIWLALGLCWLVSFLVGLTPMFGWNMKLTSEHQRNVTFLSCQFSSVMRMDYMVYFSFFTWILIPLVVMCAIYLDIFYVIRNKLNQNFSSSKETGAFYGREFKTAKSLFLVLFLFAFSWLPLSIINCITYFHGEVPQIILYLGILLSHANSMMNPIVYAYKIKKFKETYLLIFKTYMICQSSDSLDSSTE
Outline: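 Radioligand binding used membranes of HEK293 cells expressing the mouse or the canine A3 receptor. Affinities were given as Ki in nM, mean ± SEM, n = 3.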

[11] = molecular target: 5-hydroxytryptamine receptor 2B (Homo sapiens, UniProt P41595); experiment: Binding affinity to 5HT2B receptor (unknown origin)
[12] = molecular target: T6, Adenosine receptor A2b (Homo sapiens) (UniProt P29275); experiment: Displacement of [3H]MRS1754 from human adenosine A2B receptor expressed in HEK293 cell membranes at 10 uM
T6 sequence (whole entry): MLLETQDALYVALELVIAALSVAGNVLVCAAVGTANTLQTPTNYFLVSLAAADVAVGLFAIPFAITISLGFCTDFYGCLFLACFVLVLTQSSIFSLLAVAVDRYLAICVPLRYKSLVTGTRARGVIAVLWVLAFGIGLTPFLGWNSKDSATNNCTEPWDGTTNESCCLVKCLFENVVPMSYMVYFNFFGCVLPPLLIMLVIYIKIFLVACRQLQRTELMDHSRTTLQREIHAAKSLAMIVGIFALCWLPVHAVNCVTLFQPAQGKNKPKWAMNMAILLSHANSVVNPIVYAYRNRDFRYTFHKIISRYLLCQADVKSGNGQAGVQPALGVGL

[13] = Aqueous solubility of the compound; format: physicochemical; conditions: buffer

Sequence of Adenosine receptor A2a (Homo sapiens) (P29274 whole entry): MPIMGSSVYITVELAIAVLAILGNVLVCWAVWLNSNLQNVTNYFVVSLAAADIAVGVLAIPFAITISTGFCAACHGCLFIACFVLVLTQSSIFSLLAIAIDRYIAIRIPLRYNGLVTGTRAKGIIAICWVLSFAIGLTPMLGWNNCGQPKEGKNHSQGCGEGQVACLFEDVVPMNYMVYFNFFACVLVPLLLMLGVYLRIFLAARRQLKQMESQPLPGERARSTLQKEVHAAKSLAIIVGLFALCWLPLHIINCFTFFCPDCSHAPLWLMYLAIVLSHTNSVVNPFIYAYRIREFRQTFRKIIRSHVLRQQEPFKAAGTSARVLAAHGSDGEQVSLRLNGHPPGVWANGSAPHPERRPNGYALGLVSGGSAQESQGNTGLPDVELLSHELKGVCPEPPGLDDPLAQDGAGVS
Sequence of 5-hydroxytryptamine receptor 2B (P41595 whole entry): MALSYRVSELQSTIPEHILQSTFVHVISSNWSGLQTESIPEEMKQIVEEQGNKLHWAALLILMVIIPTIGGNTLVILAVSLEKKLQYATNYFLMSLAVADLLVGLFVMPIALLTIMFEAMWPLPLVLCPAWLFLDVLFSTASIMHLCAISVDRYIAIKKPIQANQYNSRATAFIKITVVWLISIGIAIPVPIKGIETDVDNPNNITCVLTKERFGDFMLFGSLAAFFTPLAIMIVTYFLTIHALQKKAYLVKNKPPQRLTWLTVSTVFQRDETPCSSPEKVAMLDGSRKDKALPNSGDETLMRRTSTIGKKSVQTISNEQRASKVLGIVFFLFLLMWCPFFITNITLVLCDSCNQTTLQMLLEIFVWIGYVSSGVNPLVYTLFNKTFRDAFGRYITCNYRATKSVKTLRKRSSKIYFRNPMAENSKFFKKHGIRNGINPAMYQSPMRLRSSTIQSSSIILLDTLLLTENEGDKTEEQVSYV

SMILES | Ki (Adenosine receptor A1) | inhibition [1] | Ki (Adenosine receptor A3 [2]) | inhibition [3] | Activity (Mus musculus [4]) | Emax (Mus musculus [5]) | Activity (Mus musculus [6]) | Time (Mus musculus [7]) | ED50 (Mus musculus [8]) | Ki (Adenosine receptor A3 [9]) | Ki (Adenosine receptor A3 [10]; read-out: Ki) | Ki [11] | inhibition [12] | Ki (Adenosine receptor A3 [10]) | solubility [13]
CCCNc1cc(C#Cc2ccc(Cl)s2)nc2c1ncn2[C@H]1[C@H](O)[C@H](O)[C@]2(C(=O)NC)C[C@H]12 | 2440 nM | 11% | 38 nM | – | – | – | – | – | – | – | – | – | – | – | –
CNC(=O)[C@@]12C[C@@H]1[C@@H](n1cnc3c(NCC4CC4)nc(-n4cc(-c5ccc(Cl)s5)nn4)nc31)[C@H](O)[C@@H]2O | 1350 nM | 44% | 9.4 nM | – | – | – | – | – | – | – | – | – | – | – | –
CNC(=O)[C@@]12C[C@@H]1[C@@H](n1cnc3c(NCC4CCC4)nc(C#Cc4ccc(Cl)s4)nc31)[C@H](O)[C@@H]2O | – | 5% | 15 nM | 34% | Non-toxic | 98% | 90% | 1 h | – | – | – | – | – | – | –
CCNc1nc(C#Cc2ccc(Cl)s2)nc2c1ncn2[C@H]1[C@H](O)[C@H](O)[C@]2(C(=O)NC)C[C@H]12 | – | 12% | 3.8 nM | 28% | Non-toxic | 98% | 87% | 1 h | 0.9 µmol/kg | 27 nM | 1.5 nM | – | – | – | –
CNC(=O)[C@@]12C[C@@H]1[C@@H](n1cnc3c(NC4CCC4)nc(C#Cc4ccc(Cl)s4)nc31)[C@H](O)[C@@H]2O | – | 34% | 4.5 nM | 39% | Non-toxic | 97% | 95% | 1 h | – | – | – | – | – | – | –
CNC(=O)[C@@]12C[C@@H]1[C@@H](n1cnc3c(NC)cc(C#Cc4ccc(Cl)s4)nc31)[C@H](O)[C@@H]2O | – | 8% | 3 nM | 15% | Non-toxic | 91% | 80% | 1 h | – | 31 nM | 75 nM | – | – | – | –
CCCNc1nc(C#Cc2ccc(Cl)s2)nc2c1ncn2[C@H]1[C@H](O)[C@H](O)[C@]2(C(=O)NC)C[C@H]12 | – | 34% | 1.1 nM | 22% | Non-toxic | 95% | 93% | 1 h | – | 6.8 nM | 5.8 nM | Not Active | 34% | – | –
CNC(=O)[C@@]12C[C@@H]1[C@@H](n1cnc3c(NC4CC4)cc(C#Cc4ccc(Cl)s4)nc31)[C@H](O)[C@@H]2O | – | 11% | 10 nM | 26% | – | – | – | – | – | – | – | – | – | – | –
CNC(=O)[C@@]12C[C@@H]1[C@@H](n1cnc3c(NC4CC4)nc(C#Cc4ccc(Cl)s4)nc31)[C@H](O)[C@@H]2O | – | 44% | 1 nM | 47% | Non-toxic | 76% | 36% | 1 h | – | – | – | – | – | – | –
CCCCNc1nc(C#Cc2ccc(Cl)s2)nc2c1ncn2[C@H]1[C@H](O)[C@H](O)[C@]2(C(=O)NC)C[C@H]12 | – | 0% | 2.9 nM | 6% | Non-toxic | 68% | 24% | 1 h | – | – | – | – | – | – | –
CNC(=O)[C@@]12C[C@@H]1[C@@H](n1cnc3c(NC)nc(C#Cc4ccc(Cl)s4)nc31)[C@H](O)[C@@H]2O | – | – | – | – | Non-toxic | 93% | 46% | 1 h | 0.73 µmol/kg | – | – | – | – | 8.5 nM | –
CNC(=O)[C@@]12C[C@@H]1[C@@H](n1cnc3c(NC(C)C)nc(C#Cc4ccc(Cl)s4)nc31)[C@H](O)[C@@H]2O | – | 17% | 2.9 nM | 26% | Non-toxic | 88% | 39% | 1 h | – | – | – | – | – | – | –
CCCNc1cc(-n2cc(-c3ccc(Cl)s3)nn2)nc2c1ncn2[C@H]1[C@H](O)[C@H](O)[C@]2(C(=O)NC)C[C@H]12 | – | 4% | 110 nM | 44% | – | – | – | – | – | – | – | – | – | – | –
CNC(=O)[C@@]12C[C@@H]1[C@@H](n1cnc3c(NCC4CCC4)nc(-n4cc(-c5ccc(Cl)s5)nn4)nc31)[C@H](O)[C@@H]2O | 710 nM | 42% | 21 nM | – | – | – | – | – | – | – | – | – | – | – | Insoluble
CNC(=O)[C@@]12C[C@@H]1[C@@H](n1cnc3c(NCC4CC4)nc(C#Cc4ccc(Cl)s4)nc31)[C@H](O)[C@@H]2O | – | 3% | 7.9 nM | 24% | Non-toxic | 94% | 85% | 1 h | – | – | – | – | – | – | –
